pKd, pKi: −log10 of the molar value. One block for each compound: values may come before it.
Columns and labels:
[1] = target: T1, human histidine triad nucleotide binding protein 1 (hHint1) (Homo sapiens, UniProt P49773); test: stopped-flow fluorescence, burst; format: biochemical; conditions: 20 mM HEPES, 1 mM MgCl2, pH 7.2, 25 °C; pre-steady state
Summary of the method: (§1)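 Recombinant WT human Hint1 (E. coli BB2, AMP-agarose, desalted) was loaded at 5 μM in one syringe, with substrate in 20 mM HEPES, 1 mM MgCl2, pH 7.2 in the other. Substrate was phosphoramidate (5-60 μM) or acyl adenylate (5-40 μM). Equal volumes were mixed at 25°C. Fluorescence used excitation at 280 nm and a 320 nm cutoff. The burst rate came from a single exponential plus linear term, and Kadenylyl from a nonlinear fit versus [S]. Six experiments were averaged.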

[2] = target: T1, human histidine triad nucleotide binding protein 1 (hHint1); test: stopped-flow fluorescence, burst; format: biochemical; conditions: 20 mM HEPES, 1 mM MgCl2, pH 7.2, 25 °C; pre-steady state; remark: listed apart in the source
Summary of the method: as §1

[3] = target: T1, human histidine triad nucleotide binding protein 1 (hHint1); test: tryptophan fluorescence titration
[4] = target: T1, human histidine triad nucleotide binding protein 1 (hHint1); test: stopped-flow catalytic trapping with TpAd; format: biochemical
Summary of the method: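 Wild-type human Hint1, expressed in E. coli hinT-disrupted strain BB2 and purified on AMP-agarose, at 5 μM in one stopped-flow syringe. It was pre-incubated 10 min with the test compound (0-5000 μM) and then mixed with the tryptamine-releasing phosphoramidate substrate (40 μM). Indole fluorescence was read with excitation at 280 nm through a 320 nm cutoff filter. Test-compound absorbance was kept within 5%.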

T1 sequence (P49773 2-126): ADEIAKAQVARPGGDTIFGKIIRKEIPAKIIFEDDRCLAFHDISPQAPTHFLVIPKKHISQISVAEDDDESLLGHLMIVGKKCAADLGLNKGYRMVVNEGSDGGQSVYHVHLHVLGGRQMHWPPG

K^adenylyl [1]: 5 ± 1 µM
SMILES: Nc1ncnc2c1ncn2[C@@H]1O[C@H](COP(=O)(O)OC(=O)CCc2c[nH]c3ccccc23)[C@@H](O)[C@H]1O [AIPA]

K^adenylyl [2]: 13 ± 2 µM
SMILES: Nc1ncnc2c1ncn2[C@@H]1O[C@H](COP(=O)(O)NCCc2c[nH]c3ccccc23)[C@@H](O)[C@H]1O [TpAd]

pKd [3]: 3.70
pKi [4]: ~3.70
SMILES: Nc1ncnc2c1ncn2[C@@H]1O[C@H](COP(=O)(O)O)[C@@H](O)[C@H]1O [AMP]

From article PMC3835729 (Biochemistry, 2013)
